Measurements as given in ChEMBL document CHEMBL1123791, “3'-substituted 2',3'-dideoxynucleoside analogues as potential anti-HIV (HTLV-III/LAV) agents” (J Med Chem, 1987).

What was measured:
ATH-8 cell line [1] = experiment: Protection of ATH8 cells against the cytopathic effect of HIV.; assay type: functional; settings: Homo sapiens, read-out: ED50 (the source's name)
ATH-8 cell line [2] = experiment: Required dose to reduce viability of normal uninfected ATH8 cells.; assay type: functional; settings: Homo sapiens, read-out: ID50 (the source's name)
MT4 [3] = experiment: Protection was determined by evaluation of cluster morphology and reclustering properties in […] MT-4 cells at 5 uM concentration.; assay type: functional, Homo sapiens
Procedure, shortened: (§1)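 MT4 cells infected with HIV (300 CCID50/well) were seeded at 2.5×10^5 cells/mL with compound at 125, 5, 0.2, 0.008 or 0.00032 µM and kept 5 days at 37 °C. Clusters were scored microscopically, dispersed by pipetting, and reclustering assessed after 4 h at 37 °C. Scoring: +++ >90% protection.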

MT4 [4] = experiment: Protection was determined by evaluation of cluster morphology and reclustering properties in […] at 0.008 uM concentration.; assay type: functional, Homo sapiens
MT4 [5] = experiment: Protection was determined by evaluation of cluster morphology and reclustering properties in […] MT-4 cells at 0.2 uM concentration; assay type: functional, Homo sapiens
MT4 [6] = experiment: Toxicity was determined by evaluation of cluster morphology and reclustering properties in mock infected MT-4 cells at 0.2 uM concentration; assay type: cell-based; settings: human, mt4, 0.2 µM
MT4 [7] = experiment: Toxicity was determined by evaluation of cluster morphology and reclustering properties in mock infected MT-4 cells at 125 uM concentration; assay type: cell-based; settings: human, mt4, 125 µM
MT4 [8] = experiment: Toxicity was determined by evaluation of cluster morphology and reclustering properties in mock infected MT-4 cells at 5 uM concentration; assay type: cell-based; settings: human, mt4, 5 µM
Procedure, shortened: (§2)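 Mock-infected MT4 cells were seeded at 2.5×10^5 cells/mL with compound at 125–0.00032 µM and cultured 5 days at 37 °C. Cluster morphology was scored microscopically, then cells were dispersed by pipetting and reclustering read after 4 h. Scoring: ++ >90%, + 10–40%, − <10% toxicity.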

MT4 [9] = experiment: Protection was determined by evaluation of cluster morphology and reclustering properties in […] MT-4 cells at 5 uM concentration; Range is 10-40; assay type: functional, Homo sapiens; procedure, shortened: as §1
MT4 [10] = experiment: Protection was determined by evaluation of cluster morphology and reclustering properties in […] MT-4 cells at 0.00032 uM concentration; assay type: functional, Homo sapiens; procedure, shortened: as §1
MT4 [11] = experiment: Protection was determined by evaluation of cluster morphology and reclustering properties in mock infected MT-4 cells at 125 uM concentration; Range is 10-40; assay type: functional, Homo sapiens; settings: in the assay text read “HIV infected” for “mock infected”; procedure, shortened: as §1
MT4 [12] = experiment: Protection was determined by evaluation of cluster morphology and reclustering properties in mock infected MT-4 cells at 125 uM concentration; assay type: functional, Homo sapiens; settings: in the assay text read “HIV infected” for “mock infected”; procedure, shortened: as §1
MT4 [13] = experiment: Toxicity was determined by evaluation of cluster morphology and reclustering properties in mock infected MT-4 cells at 125 uM concentration; Range is 10-40; assay type: cell-based; settings: human, mt4, 125 µM; procedure, shortened: as §2
MT4 [14] = experiment: Protection was determined by evaluation of cluster morphology and reclustering properties in […] MT-4 cells at 0.2 uM concentration; Range is 40-60; assay type: functional, Homo sapiens; procedure, shortened: as §1
[15] = Therapeutic index (Ratio = ID50/ED50).
MT4 [16] = experiment: Protection was determined by evaluation of cluster morphology and reclustering properties in […] at 5 uM concentration; Range is 40-60; assay type: functional, Homo sapiens
MT4 [17] = experiment: Toxicity was determined by evaluation of cluster morphology and reclustering properties in mock infected MT-4 cells at 0.00032 uM concentration; assay type: cell-based; settings: human, mt4, 0.00032 µM; procedure, shortened: as §2
MT4 [18] = experiment: Toxicity was determined by evaluation of cluster morphology and reclustering properties in mock infected MT-4 cells at 0.008 uM concentration; assay type: cell-based; settings: human, mt4, 0.008 µM; procedure, shortened: as §2
MT4 [19] = experiment: Toxicity was determined by evaluation of cluster morphology and reclustering properties in mock infected MT-4 cells at 0.2 uM concentration; Range is 10-40; assay type: cell-based; settings: human, mt4, 0.2 µM; procedure, shortened: as §2
MT4 [20] = experiment: Protection was determined by evaluation of cluster morphology and reclustering properties in […] MT-4 cells at 0.008 uM concentration; Range is 10-40; assay type: functional, Homo sapiens; procedure, shortened: as §1

| SMILES | EC50 (ATH-8 cell line [1]) | IC50 (ATH-8 cell line [2]) | Protection (MT4 [3]) | Protection (MT4 [4]) | Protection (MT4 [5]) | Toxicity (MT4 [6]) | Toxicity (MT4 [7]) | Toxicity (MT4 [8]) | Protection (MT4 [9]) | Protection (MT4 [12]) | selectivity ratio [15] | further results |
| --- | --- | --- | --- | --- | --- | --- | --- | --- | --- | --- | --- | --- |
| Cc1cn([C@H]2C[C@H](I)[C@@H](CO)O2)c(=O)[nH]c1=O | > 500 µM | > 500 µM | <10% | <10% | <10% | < 10% | > 90% | < 10% | – | – | – | – |
| CCc1cn([C@H]2C[C@H](N=[N+]=[N-])[C@@H](CO)O2)c(=O)[nH]c1=O | > 100 µM | > 100 µM | – | <10% | <10% | < 10% | > 90% | < 10% | 10% | – | – | Protection (MT4 [10]): <10% |
| CCc1cn(C2CC(F)C(CO)O2)c(=O)[nH]c1=O (stereo unspecified) | > 500 µM | > 500 µM | <10% | – | <10% | < 10% | < 10% | < 10% | – | – | – | Protection (MT4 [11]): 10% |
| Cc1cn([C@H]2C[C@@H](OS(C)(=O)=O)[C@@H](CO)O2)c(=O)[nH]c1=O | > 100 µM | > 100 µM | <10% | – | <10% | < 10% | – | < 10% | – | >90% | – | Toxicity (MT4 [13]): 10% |
| Nc1ncnc2c1ncn2[C@H]1C[C@H](F)[C@@H](CO)O1 | – | – | – | – | – | < 10% | < 10% | < 10% | – | – | – | – |
| Cc1cn([C@H]2C[C@H](OS(C)(=O)=O)[C@@H](CO)O2)c(=O)[nH]c1=O | > 100 µM | > 100 µM | – | – | <10% | < 10% | < 10% | < 10% | 10% | >90% | – | – |
| Nc1ccn([C@H]2C=C[C@@H](CO)O2)c(=O)n1 | 0.3 µM | 30 µM | >90% | <10% | – | < 10% | > 90% | < 10% | – | – | 100 | Protection (MT4 [14]): 40% |
| CCSC1CC(n2cc(C)c(=O)[nH]c2=O)OC1CO (stereo unspecified) | > 100 µM | 100 µM | – | <10% | <10% | < 10% | > 90% | < 10% | 10% | – | < 1 | – |
| Nc1ncnc2c1ncn2[C@H]1CC[C@@H](CO)O1 | 2.7 µM | > 500 µM | – | – | <10% | < 10% | < 10% | < 10% | – | >90% | > 148 | Protection (MT4 [16]): 40% |
| Nc1ccn(C2CC(F)C(CO)O2)c(=O)n1 (stereo unspecified) | 8 µM | > 250 µM | – | <10% | – | – | > 90% | > 90% | – | – | > 31 | Toxicity (MT4 [17]): < 10%; Protection (MT4 [10]): <10%; Protection (MT4 [14]): 40%; Toxicity (MT4 [18]): < 10%; Toxicity (MT4 [19]): 10% |
| Nc1ccn(C2CC3OCC3O2)c(=O)n1 (stereo unspecified) | 400 µM | > 500 µM | <10% | – | <10% | < 10% | < 10% | < 10% | – | – | > 1.2 | Protection (MT4 [11]): 10% |
| CNc1nc(=O)n(C2CC(N=[N+]=[N-])C(CO)O2)cc1C (stereo unspecified) | > 100 µM | > 100 µM | – | – | <10% | < 10% | < 10% | < 10% | 10% | >90% | – | – |
| Cc1cn(C2CC(Cl)C(CO)O2)c(=O)[nH]c1=O (stereo unspecified) | > 500 µM | > 500 µM | – | <10% | <10% | < 10% | > 90% | < 10% | 10% | – | – | – |
| O=c1ccn(C2CCC(CO)O2)c(=O)[nH]1 (stereo unspecified) | > 500 µM | > 500 µM | <10% | – | <10% | < 10% | < 10% | < 10% | – | >90% | – | – |
| Cc1cn(C2CC(Br)C(CO)O2)c(=O)[nH]c1=O (stereo unspecified) | > 500 µM | 180 µM | – | <10% | <10% | < 10% | > 90% | < 10% | 10% | – | < 0.4 | – |
| Cc1cn(C2CC(SCCO)C(CO)O2)c(=O)[nH]c1=O (stereo unspecified) | > 100 µM | > 100 µM | <10% | – | <10% | < 10% | – | < 10% | – | – | – | Protection (MT4 [11]): 10%; Toxicity (MT4 [13]): 10% |
| Nc1ncnc2c1ncn2[C@H]1C=C[C@@H](CO)O1 | 40 µM | 52 µM | <10% | – | <10% | < 10% | > 90% | < 10% | – | <10% | 1.3 | Toxicity (MT4 [17]): < 10%; Toxicity (MT4 [18]): < 10% |
| CCO[C@H]1C[C@H](n2cc(C)c(=O)[nH]c2=O)O[C@@H]1CO | > 100 µM | > 100 µM | – | <10% | <10% | < 10% | > 90% | < 10% | 10% | – | – | – |
| Cc1cn([C@H]2C[C@H](OCC(=O)[O-])[C@@H](CO)O2)c(=O)[nH]c1=O.[Na+] | > 100 µM | > 100 µM | <10% | – | <10% | < 10% | < 10% | < 10% | – | <10% | – | – |
| Cc1cn([C@H]2C[C@H](SC#N)[C@@H](CO)O2)c(=O)[nH]c1=O | > 100 µM | > 100 µM | – | <10% | <10% | < 10% | > 90% | < 10% | 10% | – | – | – |
| CCc1cn(C2CCC(CO)O2)c(=O)[nH]c1=O (stereo unspecified) | – | – | <10% | <10% | <10% | < 10% | < 10% | < 10% | – | <10% | – | Toxicity (MT4 [18]): < 10% |
| O=c1ccn([C@H]2C=C[C@@H](CO)O2)c(=O)[nH]1 | > 100 µM | 107 µM | <10% | <10% | <10% | < 10% | > 90% | < 10% | – | – | < 1.1 | – |
| Cc1cn([C@H]2C[C@H](N=[N+]=[N-])[C@@H](CO)O2)c(=O)[nH]c1=O (stereo in doubt; 9k) [ZIDOVUDINE] | – | – | <10% | – | <10% | < 10% | – | – | – | <10% | – | Toxicity (MT4 [7]; 125 µM): < 10%; Toxicity (MT4 [8]; 5 µM): < 10% |
| Nc1ncnc2c1ncn2[C@H]1C[C@H](O)[C@@H](CO)O1 [DEOXYADENOSINE] | > 100 µM | > 100 µM | <10% | – | <10% | < 10% | – | < 10% | – | <10% | – | Toxicity (MT4 [13]): 10% |
| Cc1cn([C@H]2C=C[C@@H](CO)O2)c(=O)[nH]c1=O [STAVUDINE] | 4.1 µM | 110 µM | – | – | >90% | – | > 90% | > 90% | – | – | 27 | Protection (MT4 [10]): <10%; Protection (MT4 [20]): 10%; Toxicity (MT4 [19]): 10% |
| Nc1ccn([C@H]2CC[C@@H](CO)O2)c(=O)n1 [ZALCITABINE] | 0.2 µM | 35 µM | >90% | <10% | – | < 10% | > 90% | < 10% | – | – | 175 | Protection (MT4 [14]): 40% |
